Compound activity deposited in PubChem by several laboratories.
Compounds with a hit are over-represented: about 4.6% of the library has one in this group of screens.
ALR inh: inhibitors of human sulfhydryl oxidase ALR | P55789 | purified ALR, DTT oxidation, H2O2 HRP-luminol luminescence | inhibition, % (concentration not given with the values) | 290,000 tested, 3.8% active;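 active = mean replicate inhibition above about 79%, with every replicate also reaching it, limit read from the data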
Target sequence (P55789 whole entry, looked up): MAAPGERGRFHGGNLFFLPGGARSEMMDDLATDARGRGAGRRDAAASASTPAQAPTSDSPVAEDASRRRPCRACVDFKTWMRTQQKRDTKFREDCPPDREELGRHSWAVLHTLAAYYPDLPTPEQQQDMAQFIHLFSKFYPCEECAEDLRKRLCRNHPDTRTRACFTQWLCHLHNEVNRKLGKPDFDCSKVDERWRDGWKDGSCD
NALP1 yeast inh: blocks the NALP1 inflammasome reconstituted in yeast | S. cerevisiae NALP1/ASC/caspase-1 growth, X-gal OD620, 72 h | inhibition, % at 10 µM | 280,000 tested, 0.61% active; in the data active = inhibition mostly above about 24%, no sharp cut-off; inactive = mostly below about 32%
Arr AP2 block: human beta-arrestin and AP2 interaction inhibition; AID 504490; FITC-arrestin peptide / GST-AP2 beads, flow cytometry; AP2 beta2 appendage carries R879A mutation; 340,000 tested, 0.31% active; inhibition, % at 10 µM;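 active = inhibition above a set limit, near 3 SD of compounds lacking own fluorescence, cut at about 54% in these data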;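 also: plate controls were DMSO wells for no effect and 5 µM unlabelled arrestin peptide for full effect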
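Measured by: flow cytometry, FL1 (488/535 nm); Material: AP2 appendage R879A on GSH beads; Evaluation: percent response; Timing: pre-incubation 12 min, peptide binding 1 h, room temperature; Also added: 50 nM FITC-arrestin peptide; Medium: PBS with 0.05% Tween 20 and 0.1% BSA.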
Pemphigus Ab inh: human desmoglein-3 autoantibody binding inhibition. P32926. DSG3-coupled beads, scFv-anti-DSG3-GFP binding, flow cytometry; stronger effect = lower value. binding (percent of control), % at 10 µM. 310,000 tested, 0.48% active. AID 588358;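 active = binding more than 3 SD below its plate's average and above zero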;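 also: hits lower antibody fragment binding to DSG3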
PolyA inhibitor: yeast polyadenylation inhibition; S. cerevisiae SKY197-pL101 polyadenylation reporter, beta-gal luminescence; efflux-impaired pdr1/pdr3 knockout yeast; score 100 = 6 SD above DMSO; activity score, % at 12 µM; 300,000 tested, 0.02% active; AID 1875;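 active = lowest replicate activity score at least 50, where 100 means six control SD above control mean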;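 also: yeast exposed to compound for 9 h at 30 °C; higher score means more reporter readthrough which indicates perturbed polyadenylation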
NALP3 yeast inh: NALP3 inhibition in yeast; Yeast reconstituted NLRP3/ASC/caspase-1, beta-gal luminescence, 24 h; inhibition, % at 10 µM; 330,000 tested, 0.39% active;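 active = inhibition of 50% or more; inactive = inhibition below 50%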;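 also: plate controls were induced DMSO wells for no effect and uninduced yeast grown without galactose for full effect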
* hit, by the source's call; ? = inconclusive; . = no result shown.

SMILES | ALR inh | NALP1 yeast inh | Arr AP2 block | Pemphigus Ab inh | PolyA inhibitor | NALP3 yeast inh
O=c1cc(CSc2nc3ccccc3[nH]2)c2ccccc2[nH]1 | 91* | 22 | -2 | 103 | 27 | 7
O=C(O)CCC(=O)c1ccc2ccc3cccc4ccc1c2c34 | 87* | 5 | . | . | -22 | 22
Cc1ccc(/C=C/C(=O)NCc2ccc3c(c2)OCO3)o1 | 92* | 47 | -10 | 126 | 8 | 23
CCCCOP(=O)(c1ccc(N(C)C)cc1)C(O)c1ccc(N(C)C)cc1 (stereo not given) | 92* | 12 | -16 | 93 | -8 | -23
Cc1cc(C)c(C)c(S(=O)(=O)N2CCN(C(=O)c3ccccc3OCc3c(C)noc3C)CC2)c1C | 1 | . | 12 | 97 | . | 14
CN(C)c1ccc(CNS(=O)(=O)c2csc(C(N)=O)c2)cc1 | 93* | 28 | 15 | 107 | 11 | 7
Cc1oc(-c2ccccc2Cl)nc1CSCC(=O)NC1CC1 | 98* | 2 | 4 | 92 | -10 | 5
CCNC(=S)NNc1nncc2ccccc12 | 99* | -6 | -23 | 102 | -8 | -10
O=C(CCSc1ccccc1)N1CCN(c2ccccc2)CC1 | 91* | 4 | -8 | 105 | -14 | 25
O=C(Nc1ccccc1)Nc1cccc2ccccc12 | -3 | 19 | 4 | 91 | -9 | 4
Cc1cc2oc(=O)cc(-c3ccccc3)c2c(C)c1-c1ccc(CO)cc1 | . | . | -4 | 100 | . | .
Cc1ccc2[nH]c(C)c(/C=C/c3cc[n+](C)cc3)c2c1 | 99* | 0 | -5 | 380 | 1 | 13
CC1(O)C(c2ccccc2)=Nc2ccccc21 (stereo not given) | . | . | . | 105 | . | .
O=C1c2c(O)cc(O)cc2O[C@H](c2ccc(O)c(O)c2)[C@@H]1O | 99* | -9 | . | . | -22 | 18
O=C(N/N=C/c1ccc(OC(=O)c2ccccc2)cc1)c1cccnc1 | -13 | 3 | 14 | . | 9 | 5
O=C(O)C1CC=CCC1C(=O)N1CCN(c2nc(-c3ccccc3Cl)c3cc(Br)ccc3n2)CC1 (stereo not given) | -2 | 27* | -18 | 107 | . | 17
Cc1nc2cc(Cc3ccccc3)ccc2o1 | . | . | 11 | 94 | . | .
CC(=O)Nc1cccc(OCC(O)Cn2cnc3ccccc32)c1 (stereo not given) | 100* | 19 | -5 | 90 | 0 | 8
COC(=O)c1ccc(NC2=C(Cl)C(=O)OC2OC(=O)c2ccccc2)cc1 (stereo not given) | 97* | 17 | -2 | 101 | -4 | 16
CC(=O)Nc1ccc(N=Nc2ccc(O)cc2)cc1 | 99* | 19 | 16 | 127 | 3 | 18
Cc1ccc(/C=C/C(=O)NCCc2cccc(Cl)c2)o1 | 11 | 14 | 31 | 112 | 1 | 17
CCSc1nnc(NC(=O)CCNC(=O)c2ccccc2Cl)s1 | -1 | . | -6 | 105 | . | 18
COc1ccc(CCC(=O)NCC23CC4CC(CC(C4)C2)C3)cc1 | -36 | 33 | 4 | 83 | -1 | 23
NNC(=O)c1ccc2[nH]c3c(c2c1)CCCC3 | . | 6 | -6 | 103 | -5 | 20
O=C(O)c1cc(O)ccc1-c1ccc(O)cc1 | 98* | 4 | 0 | 97 | ? | 3
SMILES | ALR inh | NALP1 yeast inh | Arr AP2 block | Pemphigus Ab inh | PolyA inhibitor | NALP3 yeast inh
CCOC(=O)C1CCN(c2c(NCCCN(CC)c3ccccc3)c(=O)c2=O)CC1 | 90* | . | 4 | . | 6 | 16
COc1ccc(-c2ccc(CO)o2)cc1N | 99* | 7 | -7 | 103 | 20 | 19
S=C1NC2(CCCCC2)NN1c1ccccc1 | 98* | 9 | 7 | 103 | -15 | 22
CC(C)(C)C(=O)Nc1ccc(C(=O)CSc2nnc(C3CC3)n2C2CC2)cc1 | 45 | . | 25 | 99 | . | 1
CC1(c2ccccc2)NC(=S)N2C1NC(=S)N2c1ccccc1 (stereo not given) | 3 | -5 | 5 | 111 | -16 | 2
COc1cccc(N2CCN(C(=O)NC3CCCCC3)CC2)c1 | 77* | 14 | 13 | 110 | 4 | 19
Cc1nc2ccc(NC(=O)c3ccco3)cc2nc1C | 99* | -4 | 39 | 101 | -15 | 10
CCCOc1cccc(C(=O)N/N=C/c2coc3ccccc3c2=O)c1 | 97* | 3 | -6 | 100 | . | 11
COc1ccccc1CNc1ccc(N2CCOCC2)c(C(=O)O)c1 | 99* | 30 | 10 | 100 | 8 | 8
O=C(CSc1nccc(=O)[nH]1)Nc1ccc(S(=O)(=O)N2CCOCC2)cc1 | 99* | 7 | -18 | 106 | 13 | -6
Nc1nc2ccc(N3CCOCC3)cc2s1 | 98* | 0 | 19 | 92 | . | 7
COc1cc(CNc2ccc(C)c(C)c2)cc(OC)c1OC | 97* | -20 | 10 | 102 | -4 | 16
CC(=O)Nc1ccc(NC(=O)CSc2ccc(-c3ccc(-n4ccnc4)cc3)nn2)cc1 | 54 | . | 9 | 119 | 21 | 40
COc1ccc(-n2c(C)cc(C(=O)CN3C(=O)c4ccccc4C3=O)c2C)cc1 | -19 | 16 | 3 | 100 | 21 | -13
CC(/C=N/Nc1nc(C)cc(=O)[nH]1)=C\c1ccccc1 | 1 | 0 | -6 | 87 | 22 | 18
COc1ccc(-n2ccc(=O)c(C(=O)Nc3ccc(S(=O)(=O)Nc4nccs4)cc3)n2)cc1 | 1 | -5 | -1 | 49* | -6 | 12
Cc1ccc(-n2c(SCC(N)=O)nc(O)cc2=O)cc1 | 0 | 19 | 0 | 98 | -12 | 3
CCOC(=O)c1c(C)cc2c(CO)n[nH]c(=O)c2c1C | . | . | . | 106 | . | .
C/C(=N/OC(=O)c1ccc(C)cc1)c1cccs1 | -18 | 20 | -2 | 109 | -9 | 19
COc1cc2c(cc1NC(=S)Nc1cccc(C)c1)oc1ccccc12 | -36 | 3 | -10 | 105 | -10 | 21
COCCNC(=O)CSc1cc(-c2ccccc2)c2ccc(OC)cc2n1 | 97* | -12 | 19 | . | -1 | 23
CCOC(=O)/C(=N/Nc1ccc(OC)cc1)N1CCCc2ccccc21 | . | -1 | -15 | . | -13 | 23
C=CCn1c(N)nc2ccccc21 | -12 | 8 | 1 | 94 | -4 | 19
N#CC1=C(C2CC2)CC(c2ccccc2)C(C#N)=C1N (stereo not given) | 4 | 4 | 5 | 100 | -22 | -15
